Here are results for 1 compound from ChEMBL document CHEMBL4480410, “Targeting the MKK7-JNK (Mitogen-Activated Protein Kinase Kinase 7-c-Jun N-Terminal Kinase) Pathway with Covalent Inhibitors” (J Med Chem, 2019).

The nature of series [1]: Inhibition of N-terminal His-tagged MKK7 beta1 S273D/T275D double mutant (unknown origin) expressed in insect cells using JNK1 K55M mutant as substrate by ADP-Glo assay. Further details: species or system Homo sapiens. Put shortly: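 ADP-Glo luminescence run per supplier protocol. Kinase: MKK7 beta1 (aa 1-462, TEV-cleavable N-terminal His6 tag, S273D/T275D) expressed in Sf9 insect cells, used at 20 nM. Substrate: JNK1 K55M at 5 µM. Compound dispensed acoustically; read on plate reader.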

The nature of a further series: in vitro. Particulars: human, liver microsomes. On the technique in general: Liver microsomes are a subcellular fraction often used to study metabolism.
Series [2] can be described thus: Protein binding in human plasma at 5 uM after 6 hrs by LC/MS analysis. The series is classed as ADME, cell-free. Particulars: read-out: PPB (converted). Put shortly:
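Equilibrium dialysis of plasma with compound at 5 µM, 6 h at 37 °C; final compound concentrations determined by LC/MS to give percent bound.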

Series [3] is described as follows: Stability in human plasma assessed as compound remaining at 5 uM after 1 hr by LC/MS analysis. Particulars: read-out: Stability. The series is classed as ADME, cell-free. Put shortly: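 Compound at 5 µM incubated 1 h at 37 °C in human or mouse plasma; percentage remaining quantified by LC/MS.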
The target of series [4] is Ribosomal protein S6 kinase (Homo sapiens) (UniProt P51812+Q9UBS0+O75676+Q15349+O75582+P23443+Q9UK32+Q15418). Kind of series: Inhibition of SK6 (unknown origin) at 1 uM by proQinase-based assay relative to control. It is filed as protein assay.

Where only a bound is given, the exact number is not on record here.

One may read the IC50 as the concentration needed to halve the response being measured. Higher therefore signals weaker potency in that assay. Usually microsomal CLint stands for the capacity of the preparation to metabolise the compound, expressed as a volume cleared per time. One may read the inhibition as the share of the control response that was lost under treatment. A low value points to a weak effect. In series [1], `C=CC(=O)N1CCC[C@@H](n2nc(-c3cn(-c4ccc(C(C)=O)cc4)nn3)c3c(N)ncnc32)C1` yielded an IC50 of 10 nM. Besides, the microsomal CLint at 1 h, 3 µM in the series “in vitro” is 154 µL/min/mg. In series [2], the fraction unbound at 6 h, 5 µM was 0.04. In addition, the remaining at 1 h, 5 µM in series [3] is over 99%. The inhibition in series [4] was over 50%.
